Source: ChEMBL document CHEMBL1124933, “Benzodiazepine receptor binding activity of 8-substituted-9-(3-substituted-benzyl)-6-(dimethylamino)-9H-purines” (J Med Chem, 1990)

Key:
[1] = target: GABA-A receptor; anion channel; test: Inhibition of specific binding of 1.5 nM [3H]diazepam to rat brain benzodiazepine receptors
Rattus norvegicus = test: Percent change in Geller-Seifter conflict schedule was determined in Long-Evans rats after (po) administration of gavage of 25 mg/kg; type: functional
How it was run: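 Long-Evans rats on a modified Geller-Seifter operant conflict schedule, with conflict-period responding scored. Compounds given by oral gavage as a 0.5% methylcellulose suspension at 25 mg/kg. Chlordiazepoxide reference given at 20 mg/kg.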

Structure (SMILES)	IC50 [1] [nM]	Change (Rattus norvegicus) [%]
CN(C)c1ncnc2c1nc(Br)n2Cc1cccc(NS(C)(=O)=O)c1	1500	
CN(C)c1ncnc2c1nc(O)n2Cc1cccc(NC=O)c1	130	-15
CNc1nc2c(N(C)C)ncnc2n1Cc1cccc(NC=O)c1	360	
CN(C)c1ncnc2c1nc(O)n2Cc1cccc(N)c1	1800	
CN(C)c1ncnc2c1nc(N(C)C)n2Cc1cccc(NC=O)c1	110	0
CNc1nc2c(N(C)C)ncnc2n1Cc1ccccc1	17000	
CN(C)c1ncnc2c1ncn2Cc1cccc(NC=O)c1	34	-2
CN(C)c1ncnc2c1nc(Cl)n2Cc1cccc(N)c1	190	15
COC(=O)Nc1cccc(Cn2c(Br)nc3c(N(C)C)ncnc32)c1	5300	
COc1nc2c(N(C)C)ncnc2n1Cc1cccc(N)c1	1000	13
CN(C)c1ncnc2c1nc(N(C)C)n2Cc1ccccc1	5700	
COc1nc2c(N(C)C)ncnc2n1Cc1ccccc1	5400	
CNc1nc2c(N(C)C)ncnc2n1Cc1cccc(N)c1	7300	
CN(C)c1ncnc2c1nc(Br)n2Cc1cccc(NC=O)c1	11	9
CN(C)c1ncnc2c1nc(N(C)C)n2Cc1cccc(N)c1	600	-3
Cc1nc2c(N(C)C)ncnc2n1Cc1ccccc1	8500	
CN(C)c1ncnc2c1nc(Br)n2Cc1cccc(N)c1	110	2
CC(=O)Nc1cccc(Cn2c(Br)nc3c(N(C)C)ncnc32)c1	840	3
CN(C)c1ncnc2c1nc(Br)n2Cc1ccccc1	3000	
CN(C)c1ncnc2c1nc(Br)n2Cc1cccc(NC(N)=O)c1	25	9
CN(C)c1ncnc2c1nc(Br)n2Cc1cccc(NC(=O)c2ccccc2)c1	8000	
